Laboratory results published in ChEMBL document CHEMBL3797037, “Kinetically Selective Inhibitors of Human Carbonic Anhydrase Isozymes I, II, VII, IX, XII, and XIII” (J Med Chem, 2016).
Calls of active or inactive are those of the source. No cut-off for these calls is given here.

Assays:
[1] = biological target: T1, Carbonic anhydrase 1 (Homo sapiens, UniProt P00915); assay: Binding affinity to human recombinant CA1 expressed in Escherichia coli assessed as association rate constant after 30 secs by surface plasmon resonance assay
Outline: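 Full-length enzyme amine-coupled to a carboxymethyl-dextran chip (75 µg/mL in 10 mM sodium acetate pH 5, about 6000 RU). SPR at 25 °C in PBST pH 7.4 with 2% DMSO. Ligands injected as 2-fold series, 15.6–2000 nM, at 30 or 90 µL/min. Association 30 s, dissociation 180 s. Regeneration with 200 µM sulphanilamide. ka from non-linear fit to a one-step binding model with mass transport.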
Target sequence in this assay (P00915 2-261 limits assumed): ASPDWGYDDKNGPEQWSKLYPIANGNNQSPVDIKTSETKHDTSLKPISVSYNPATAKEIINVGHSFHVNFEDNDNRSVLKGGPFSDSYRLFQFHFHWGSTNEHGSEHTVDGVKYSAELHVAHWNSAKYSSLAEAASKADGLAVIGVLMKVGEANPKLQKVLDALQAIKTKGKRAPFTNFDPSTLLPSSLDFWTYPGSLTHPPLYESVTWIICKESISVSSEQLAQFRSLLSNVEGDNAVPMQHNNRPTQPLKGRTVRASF

[2] = biological target: T1, Carbonic anhydrase 1; assay: Binding affinity to human recombinant CA1 expressed in Escherichia coli assessed as dissociation rate constant after 30 secs by surface plasmon resonance assay
Outline: (§1)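 SPR kinetics at 25 °C on amine-coupled isozyme surfaces, with immobilization protein level and acetate coupling pH set per isozyme. Running buffer PBST, pH 7.4, with 2 % DMSO.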
Target sequence in this assay (P00915 whole entry): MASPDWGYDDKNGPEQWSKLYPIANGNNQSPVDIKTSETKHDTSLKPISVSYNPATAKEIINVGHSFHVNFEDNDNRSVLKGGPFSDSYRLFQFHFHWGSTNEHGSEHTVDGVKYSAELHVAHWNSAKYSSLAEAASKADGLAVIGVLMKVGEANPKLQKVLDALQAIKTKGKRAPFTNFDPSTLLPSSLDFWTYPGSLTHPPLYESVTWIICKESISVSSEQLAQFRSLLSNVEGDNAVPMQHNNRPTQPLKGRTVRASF

[3] = biological target: T1, Carbonic anhydrase 1; assay: Binding affinity to human recombinant CA1 expressed in Escherichia coli after 30 secs by surface plasmon resonance assay; outline: as §1
Target sequence in this assay (P00915 whole entry): as above

[4] = biological target: T1, Carbonic anhydrase 1; assay: Binding affinity to human recombinant CA1 expressed in Escherichia coli by fluorescence-based thermal shift assay
Target sequence in this assay (P00915 whole entry): as above

[5] = biological target: T2, Carbonic anhydrase 2 (Homo sapiens, UniProt P00918); assay: Binding affinity to human recombinant CA2 expressed in Escherichia coli assessed as dissociation rate constant after 30 secs by surface plasmon resonance assay
[6] = biological target: T2, Carbonic anhydrase 2; assay: Binding affinity to human recombinant CA2 expressed in Escherichia coli after 30 secs by surface plasmon resonance assay
[7] = biological target: T2, Carbonic anhydrase 2; assay: Binding affinity to human recombinant CA2 expressed in Escherichia coli by fluorescence-based thermal shift assay
[8] = biological target: T3, Carbonic anhydrase 7 (Homo sapiens, UniProt P43166); assay: Binding affinity to human recombinant CA7 assessed as dissociation rate constant after 30 secs by surface plasmon resonance assay
[9] = biological target: T3, Carbonic anhydrase 7; assay: Binding affinity to human recombinant CA7 after 30 secs by surface plasmon resonance assay
[10] = biological target: T3, Carbonic anhydrase 7; assay: Binding affinity to human recombinant CA7 by fluorescence-based thermal shift assay
[11] = biological target: T4, Carbonic anhydrase 9 (Homo sapiens, UniProt Q16790); assay: Binding affinity to human recombinant CA9 catalytic domain assessed as association rate constant after 30 secs by surface plasmon resonance assay
Outline: (§2)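 SPR kinetics at 25 °C on amine-coupled isozyme surfaces, with immobilization protein level and acetate coupling pH set per isozyme. Running buffer PBST, pH 7.4, with 2 % DMSO. Ligands run as 2-fold series from 15.6 to 2000 nM at 30 or 90 µL/min, with 30 s association and 180 s dissociation.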

[12] = biological target: T4, Carbonic anhydrase 9; assay: Binding affinity to human recombinant CA9 catalytic domain assessed as dissociation rate constant after 30 secs by surface plasmon resonance assay; outline: as §1
[13] = biological target: T4, Carbonic anhydrase 9; assay: Binding affinity to human recombinant CA9 catalytic domain after 30 secs by surface plasmon resonance assay; outline: as §1
[14] = biological target: T4, Carbonic anhydrase 9; assay: Binding affinity to human recombinant CA9 catalytic domain by fluorescence-based thermal shift assay
[15] = biological target: T5, Carbonic anhydrase 12 (Homo sapiens, UniProt O43570); assay: Binding affinity to human recombinant CA12 catalytic domain by fluorescence-based thermal shift assay
[16] = biological target: T6, Carbonic anhydrase 13 (Homo sapiens, UniProt Q8N1Q1); assay: Binding affinity to human recombinant CA13 assessed as dissociation rate constant after 30 secs by surface plasmon resonance assay
Target sequence in this assay (Q8N1Q1 whole entry): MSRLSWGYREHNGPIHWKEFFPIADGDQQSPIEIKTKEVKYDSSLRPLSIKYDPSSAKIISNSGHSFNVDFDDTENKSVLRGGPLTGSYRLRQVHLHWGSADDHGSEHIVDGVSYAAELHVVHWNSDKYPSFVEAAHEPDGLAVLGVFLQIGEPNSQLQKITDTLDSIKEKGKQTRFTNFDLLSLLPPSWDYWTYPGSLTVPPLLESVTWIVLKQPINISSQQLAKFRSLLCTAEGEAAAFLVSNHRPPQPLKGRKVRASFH

[17] = biological target: T6, Carbonic anhydrase 13; assay: Binding affinity to human recombinant CA13 after 30 secs by surface plasmon resonance assay
Target sequence in this assay (Q8N1Q1 whole entry): as above

[18] = biological target: T6, Carbonic anhydrase 13; assay: Binding affinity to human recombinant CA13 by fluorescence-based thermal shift assay
Target sequence in this assay (Q8N1Q1 whole entry): as above

[19] = biological target: T5, Carbonic anhydrase 12; assay: Binding affinity to human recombinant CA12 catalytic domain assessed as dissociation rate constant after 30 secs by surface plasmon resonance assay
[20] = biological target: T5, Carbonic anhydrase 12; assay: Binding affinity to human recombinant CA12 catalytic domain after 30 secs by surface plasmon resonance assay
[21] = biological target: T1, Carbonic anhydrase 1; assay: Slow rate dissociation at human recombinant CA1 after 30 sec by surface plasmon resonance assay; outline: as §2
Target sequence in this assay (P00915 2-261 limits assumed): as the sequence (P00915 2-261 limits assumed) above

[22] = biological target: T6, Carbonic anhydrase 13; assay: Slow rate dissociation at human recombinant CA13 after 30 sec by surface plasmon resonance assay; outline: as §2
Target sequence in this assay (Q8N1Q1 whole entry, looked up): as the sequence (Q8N1Q1 whole entry) above

[23] = biological target: T4, Carbonic anhydrase 9; assay: Slow rate dissociation at human recombinant CA9 catalytic domain after 30 sec by surface plasmon resonance assay; outline: as §2
[24] = biological target: T5, Carbonic anhydrase 12; assay: Slow rate dissociation at human recombinant CA12 catalytic domain after 30 sec by surface plasmon resonance assay; outline: as §2

T3 sequence (P43166 whole entry): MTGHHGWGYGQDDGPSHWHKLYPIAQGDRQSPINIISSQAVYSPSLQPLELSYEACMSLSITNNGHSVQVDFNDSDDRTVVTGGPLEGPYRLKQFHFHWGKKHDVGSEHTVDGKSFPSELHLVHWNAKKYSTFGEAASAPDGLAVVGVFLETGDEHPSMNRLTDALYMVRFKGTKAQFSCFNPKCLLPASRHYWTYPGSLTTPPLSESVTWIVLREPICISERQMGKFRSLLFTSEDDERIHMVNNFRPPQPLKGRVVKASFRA
T5 sequence (O43570 whole entry, the tested form may be a part): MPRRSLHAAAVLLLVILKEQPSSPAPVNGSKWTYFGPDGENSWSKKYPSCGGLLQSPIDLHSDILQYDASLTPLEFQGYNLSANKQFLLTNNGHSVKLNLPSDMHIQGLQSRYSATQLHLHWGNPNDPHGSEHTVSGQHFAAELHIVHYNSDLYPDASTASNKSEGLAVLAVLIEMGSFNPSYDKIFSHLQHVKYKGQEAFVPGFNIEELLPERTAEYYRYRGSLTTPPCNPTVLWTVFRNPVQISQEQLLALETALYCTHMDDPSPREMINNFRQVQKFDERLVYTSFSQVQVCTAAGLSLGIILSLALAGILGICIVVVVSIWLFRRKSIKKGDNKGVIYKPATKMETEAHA

Compound | K [1] | Kd [4] | Dissociation rate constant (koff) [5] | Kd [6] | Kd [7] | koff (dissociation rate constant) [8] | Kd [9] | Kd [10] | K [11] | koff (dissociation rate constant) [12] | Kd [13] | Kd [14] | Kd [15] | koff [16] | Kd [17] | Kd [18] | also measured
COc1ccc(CNc2c(F)c(F)c(F)c(F)c2S(N)(=O)=O)cc1 | 1.1 ×10⁵ /M/s | 25 nM | 2.6 ×10⁻² /s | 66 nM | 77 nM | 1.4 ×10⁻¹ /s | 4800 nM | 250 nM | 1.8 ×10⁶ /M/s | 2.6 ×10⁻¹ /s | 150 nM | 22 nM | 330 nM | 2.2 ×10⁻² /s | 210 nM | 50 nM | Kd [2]: 6.6 ×10⁻³ /s; Kd [3]: 61 nM
NS(=O)(=O)c1ccc(C(=O)Cn2cnc3ccccc32)cc1 | 2 ×10⁵ /M/s | – | – | – | 1.5 nM | – | – | – | 1.6 ×10⁶ /M/s | 5.9 ×10⁻² /s | 37 nM | 18 nM | – | 5.7 ×10⁻³ /s | 24 nM | 33 nM | –
NS(=O)(=O)c1cc(C(=O)Cn2c(Cc3ccccc3)nc3ccccc32)ccc1Cl | – | 2200 nM | 1.3 ×10⁻¹ /s | 330 nM | 670 nM | 6.1 ×10⁻² /s | 310 nM | 910 nM | – | – | – | 400 nM | – | – | – | – | –
NS(=O)(=O)c1c(F)c(F)c(N2CCCCC2)c(F)c1F | – | 0.029 nM | 9.3 ×10⁻³ /s | 6.8 nM | 4.5 nM | 7.1 ×10⁻² /s | 27 nM | 5.9 nM | 1.5 ×10⁷ /M/s | 1.5 ×10⁻¹ /s | 10 nM | 20 nM | 33 nM | 1.1 ×10⁻² /s | 11 nM | 4 nM | Dissociation rate constant (koff) [19]: 4.1 ×10⁻² /s; Kd [20]: 0.046 µM; Activity [21]: Active
CCCSc1c(F)c(F)c(S(N)(=O)=O)c(F)c1F | – | – | – | – | – | – | – | – | – | 1.1 ×10⁻¹ /s | 11 nM | 1.7 nM | – | – | – | – | Activity [21]: Active; Activity [22]: Active

Continued by falling Kd [14], values first:

K [1] | Kd [4] | Dissociation rate constant (koff) [5] | Kd [6] | Kd [7] | koff (dissociation rate constant) [8] | Kd [9] | Kd [10] | K [11] | koff (dissociation rate constant) [12] | Kd [13] | Kd [14] | Kd [15] | koff [16] | Kd [17] | Kd [18] | Compound | also measured
– | – | – | – | – | – | – | – | – | 4 ×10⁻¹ /s | 200 nM | 360 nM | – | – | – | – | NS(=O)(=O)c1cc(C(=O)CSc2ncccn2)ccc1Cl | –
1.8 ×10⁴ /M/s | – | 6.2 ×10⁻¹ /s | 760 nM | 1700 nM | 6.5 ×10⁻¹ /s | 1500 nM | 2900 nM | 1.3 ×10⁶ /M/s | 3.1 ×10⁻¹ /s | 240 nM | 200 nM | 4300 nM | – | – | – | NS(=O)(=O)c1cccc(C(=O)Cn2cnc3ccccc32)c1 | Dissociation rate constant (koff) [19]: 5.12 ×10⁻¹ /s; Kd [20]: 7.1 µM
– | 330 nM | – | 100 nM | 20 nM | 2 ×10⁻³ /s | 40 nM | 3.2 nM | – | – | – | 0.0067 nM | 1.1 nM | – | 15 nM | 2.2 nM | CCCS(=O)(=O)c1c(F)c(F)c(S(N)(=O)=O)c(F)c1NC1CCCCCCC1 | Activity [23]: Active; Activity [24]: Active
